Source: paper PMC7415964 (The Journal of Biological Chemistry, 2021)
Blank lines part the entries; values can stand above or below the molecule they belong to. Where a SMILES comes first, the peptide text is derived from it. The star is where a group is joined. FITC = O=C1OC2(c3ccc(O)cc3Oc3cc(O)ccc32)c2ccc(NC(=S)*)cc21

Tests used:
human CCL2-647 (human) = human CCL2-647 (human) (UniProt P13500); test: flow cytometry on cells
human CCL8-647 (human) = human CCL8-647 (human) (UniProt P80075); test: flow cytometry on cells
[1] = target: C–C motif chemokine ligand 8 (CCL8) (human) (UniProt P80075)
[2] = target: EVA1(P672_(22-32)) hybrid protein (not stated | Rhipicephalus pulchellus); test: BLI
CCL7 = test: Fluorescence polarization assay, CCL7; format: binding; conditions: BK1.1FITC 50 nM, chemokine 1 μM, compared with negative control CXCL1
How it was run: (§1)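 Polarization read with FITC filters, gain set at 35 mP on a peptide-only well, and converted to anisotropy, A = 2P/(3 − P). CXCL1 negative control. Two technical, three biological replicates. One-way ANOVA with Sidak's correction.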

CCL18 = test: Fluorescence polarization assay, CCL18; format: binding; conditions: BK1.1FITC 50 nM, chemokine 1 μM, compared with negative control CXCL1
How it was run: as §1

CCL8 = target: T1, CCL8 (Homo sapiens, UniProt P80075); test: Fluorescence polarization assay, CCL8; format: binding; conditions: fluorescent peptide 50 nM, CCL8 1 μM, 30 min, compared with scrambled control
T1 sequence (P80075 24-99): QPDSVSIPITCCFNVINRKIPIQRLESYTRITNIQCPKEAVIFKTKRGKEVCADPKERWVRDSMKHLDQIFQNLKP
How it was run: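 Polarization read with FITC filters, gain set to 35 mP on a peptide-only well, and converted to anisotropy A = 2P/(3 − P). Two technical × three biological replicates. Scrambled FITC peptide as negative control; one-way ANOVA with Sidak's correction.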

P672–CCL8 complex = test: Hydrogen–deuterium exchange MS of the P672–CCL8 complex; conditions: complex versus free CCL8; 5 s, 30 s, 5 min, 60 min; triplicate
[3] = target: T2, C–C motif chemokine ligand 8 (CCL8) (human), P80075; test: native MS; conditions: remark: other sources report otherwise
T2 chain: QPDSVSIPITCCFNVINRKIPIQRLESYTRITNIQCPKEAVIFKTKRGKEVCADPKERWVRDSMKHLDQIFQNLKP

human CCL2-647 (human), sequence (P13500 24-99): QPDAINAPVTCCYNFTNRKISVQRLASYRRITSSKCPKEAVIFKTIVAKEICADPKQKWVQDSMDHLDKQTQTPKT

Molecule: evasin EVA-P672 (natural protein)
IC50 (human CCL2-647 (human)): 21 nM
IC50 (human CCL8-647 (human)): 21 nM
IC50 of inhibition of CCL8-induced THP-1 cell migration [1]: 2.6 nM

Molecule: C–C motif chemokine ligand 8 (CCL8) (from UniProt P80075 24-99)
Kd [2]: 490 nM

Now from value to molecule, other results behind:

change in anisotropy upon incubation with CCL8 (CCL8): displayed an increase in anisotropy
Molecule: CC(C)[C@H](NC(=O)[C@@H]1CCCN1C(=O)[C@H](CCCCN)NC(=O)[C@H](Cc1ccccc1)NC(=O)[C@H](Cc1ccccc1)NC(=O)[C@H](CC(=O)O)NC(=O)[C@H](CCC(=O)O)NC(=O)[C@H](Cc1ccc(O)cc1)NC(=O)[C@H](CC(=O)O)NC(=O)[C@H](CCC(=O)O)NC(=O)[C@H](CC(=O)O)NC(=O)[C@H](CCC(=O)O)NC(=S)Nc1ccc2c(c1)C(=O)OC21c2ccc(O)cc2Oc2cc(O)ccc21)C(=O)N[C@H](C(=O)N[C@@H](C)C(=O)N[C@@H](Cc1ccc(O)cc1)C(=O)N[C@@H](Cc1ccccc1)C(N)=O)[C@@H](C)O [BK1.1FITC] ({FITC}-EDEDYEDFFKPVTAYF-NH2)
change in anisotropy with CCL7 (CCL7): significant increases in anisotropy
change in anisotropy with CCL18 (CCL18): significant increases in anisotropy

stoichiometry N [3]: 2
B1: C–C motif chemokine ligand 8 (CCL8), P80075 24-99 (ligand)
chain: QPDSVSIPITCCFNVINRKIPIQRLESYTRITNIQCPKEAVIFKTKRGKEVCADPKERWVRDSMKHLDQIFQNLKP
% relative deuterium uptake (%D), CCL8 Arg18–Ser27 (P672–CCL8 complex): −6 to −18%
